Experimental data taken from PubChem BioAssay AID588746 (Vanderbilt Specialized Chemistry Center, 2011).
One block for each molecule: values may come before it. Activity calls are given as the source filed them.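 How the source made its calls: active means a clear concentration-dependent response in the calcium flux assay, with a fitted half-maximal potency; inactive means the rest.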

Molecular target: Muscarinic acetylcholine receptor M2 (Homo sapiens) (UniProt P08172)
Test: potentiation of ACh at human M2 – CHO Gqi5 cells, calcium fluorescence, counter-screen, dose response (AID 588746)
Details: CHO hM2/Gqi5 calcium mobilization, Fluo-4 fluorescence
In short: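 System: hM2/Gqi5 CHO cells | Reagent: ACh EC20 then ACh EC80 | Incubation: 144 s compound pretreatment, 86 s EC20–EC80 gap, 37 °C | Technique: Fluo-4 calcium kinetic read | Benchmarks: 1 mM ACh maximum | Measure: Baseline-corrected calcium signal as percent of 1 mM ACh maximum, logistic-fit EC50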

Muscarinic acetylcholine receptor M2 (Homo sapiens), sequence (P08172 whole entry, looked up): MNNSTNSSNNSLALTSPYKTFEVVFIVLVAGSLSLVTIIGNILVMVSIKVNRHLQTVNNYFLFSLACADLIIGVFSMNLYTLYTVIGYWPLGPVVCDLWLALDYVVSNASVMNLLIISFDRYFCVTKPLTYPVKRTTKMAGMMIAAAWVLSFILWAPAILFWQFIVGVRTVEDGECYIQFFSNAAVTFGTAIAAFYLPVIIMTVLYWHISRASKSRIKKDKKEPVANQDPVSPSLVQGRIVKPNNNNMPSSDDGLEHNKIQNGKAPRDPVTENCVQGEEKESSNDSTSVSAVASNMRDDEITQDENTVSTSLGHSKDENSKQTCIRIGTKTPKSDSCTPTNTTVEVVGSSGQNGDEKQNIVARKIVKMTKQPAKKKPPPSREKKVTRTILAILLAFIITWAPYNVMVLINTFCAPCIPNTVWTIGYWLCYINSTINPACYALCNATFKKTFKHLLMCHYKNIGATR

SMILES: Cc1nc2sc(C(=O)NC3CC3)c(N)c2c(C)c1Cl
EC50: 548 nM

SMILES: Cc1nc2sc(C(=O)NCc3nccs3)c(N)c2c(C)c1Cl
percent of ACh max response (at 30 µM (top of the series)): inactive

SMILES: Cc1nc2sc(C(=O)NCc3ccc4c(c3)OCO4)c(N)c2c(C)c1Cl
percent of ACh max response (at 36.8 µM (top of the series)): inactive

SMILES: Cc1nc2sc(C(=O)NCc3ccncn3)c(N)c2c(C)c1Cl
percent of ACh max response (at 30 µM (top of the series)): inactive

SMILES: Cc1nc2sc(C(=O)NCc3cccc(F)c3F)c(N)c2c(C)c1Cl
percent of ACh max response (at 30 µM (top of the series)): inactive

SMILES: Cc1nc2sc(C(=O)NCCc3ccncc3)c(N)c2c(C)c1Cl
percent of ACh max response (at 30 µM (top of the series)): inactive

Now from value to molecule:

percent of ACh max response (at 45.3 µM (top of the series)): inactive
SMILES: Cc1nc2sc(C(=O)NCc3ccncc3)c(N)c2c(C)c1Cl

percent of ACh max response (at 37.4 µM (top of the series)): inactive
SMILES: Cc1nc2sc(C(=O)NCc3ccccc3)c(N)c2c(C)c1Cl

percent of ACh max response (at 45.3 µM (top of the series)): inactive
SMILES: Cc1nc2sc(C(=O)NCc3cccnc3)c(N)c2c(C)c1Cl
